Test results as given in ChEMBL document CHEMBL1153864, “Phase transfer catalyzed synthesis of bis-quinolines: antileishmanial activity in experimental visceral leishmaniasis and in vitro antibacterial evaluation” (Eur J Med Chem, 2009).
Active and inactive are the calls of the source.

Legend:
[1] = test system: Leishmania donovani; assay: Antileishmanial activity against Leishmania donovani MHOM/IN/1983/AG83 promastigotes infected BALB/c mouse assessed as reduction in spleen parasite burden at 5.5 mg/kg, ip administered two times per week for 4 weeks relative to control; format: functional; design: scale not given: the % may be the effect or the level left; conditions: route intraperitoneal
Procedure, shortened: (§1)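 BALB/c mice (4-6 weeks) were infected iv with 2 × 10^7 freshly transformed promastigotes. One month later, groups were dosed ip in 0.2% Tween 80 in PBS (0.02 M), twice weekly for one month (8 doses); controls got vehicle only. Mice were killed one month post-treatment and spleen and liver were weighed. Parasite load came from Giemsa impression smears as organ weight (mg) × amastigotes per cell nucleus × 2 × 10^5. Values are mean ± S.E. of 5 mice; unpaired t-test.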

[2] = test system: Leishmania donovani; assay: Antileishmanial activity against Leishmania donovani MHOM/IN/1983/AG83 promastigotes infected BALB/c mouse assessed as reduction in liver parasite burden at 5.5 mg/kg, ip administered two times per week for 4 weeks relative to control; format: functional; design: scale not given: the % may be the effect or the level left; conditions: route intraperitoneal; procedure, shortened: as §1
[3] = test system: Leishmania donovani; assay: Antileishmanial activity against Leishmania donovani MHOM/IN/1983/AG83 promastigotes infected BALB/c mouse assessed as liver weight at 12.5 mg/kg, ip administered two times per week for 4 weeks; format: functional; conditions: route intraperitoneal; procedure, shortened: as §1
[4] = test system: Leishmania donovani; assay: Antileishmanial activity against Leishmania donovani MHOM/IN/1983/AG83 promastigotes infected BALB/c mouse assessed as liver weight at 5.5 mg/kg, ip administered two times per week for 4 weeks; format: functional; conditions: route intraperitoneal; procedure, shortened: as §1
[5] = test system: Mus musculus; assay: Toxicity in BALB/c mouse assessed as effect on serum glutamate oxaloacetate transaminase levels at 5.5 mg/kg, ip administered two times per week for 4 weeks; format: organism-based; design: dose 5.5 mg/kg, route intraperitoneal; conditions: in vivo, 672 h
Procedure, shortened: (§2)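 Normal BALB/c mice were dosed ip twice per week for 4 weeks. Blood was collected one month after treatment, and serum SGPT and SGOT (IU/l) and blood urea (mg/dl) were measured with commercial kits and compared with untreated normal mice.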

[6] = test system: Mus musculus; assay: Toxicity in BALB/c mouse assessed as effect on blood urea levels at 12.5 mg/kg, ip administered two times per week for 4 weeks; format: organism-based; design: dose 12.5 mg/kg, route intraperitoneal; conditions: in vivo, 672 h; procedure, shortened: as §2
[7] = test system: Staphylococcus aureus; assay: Antibacterial activity against Staphylococcus aureus ML6 at 25 ug/ml after 24 hrs by agar dilution method; format: functional; conditions: ML6, 24 h
Procedure, shortened: (§3)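 Agar dilution MIC. Compound dissolved in sterile 0.2% DMSO, diluted in distilled water and mixed into molten nutrient agar (pH 7.2–7.4) at 5, 10, 25, 50; plate with 0.2% DMSO as control. Gram-positives grown 18 h in nutrient broth, Gram-negatives in peptone water. Stationary-phase suspension set to 0.5 McFarland, diluted 1:100, spot-inoculated at about 10^5 CFU per loopful. Plates held 24 h at 37 °C (up to 72 h if needed). MIC is the lowest level with no growth.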

[8] = test system: Staphylococcus aureus; assay: Antibacterial activity against Staphylococcus aureus ML6 at 50 ug/ml after 24 hrs by agar dilution method; format: functional; conditions: ML6, 24 h; procedure, shortened: as §3
[9] = test system: Salmonella typhimurium; assay: Antibacterial activity against Salmonella Typhimurium NCTC 74 at 5 ug/ml after 24 hrs by agar dilution method; format: functional, organism-based; conditions: Salmonella enterica subsp. enterica serovar Typhimurium; procedure, shortened: as §3
[10] = test system: Shigella dysenteriae; assay: Antibacterial activity against Shigella dysenteriae 6 NCTC 100/54 at 10 ug/ml after 24 hrs by agar dilution method; format: functional, organism-based
[11] = test system: Shigella dysenteriae; assay: Antibacterial activity against Shigella dysenteriae 6 NCTC 100/54 at 50 ug/ml after 24 hrs by agar dilution method; format: functional; conditions: 6 NCTC 100/54, 24 h
[12] = test system: Shigella dysenteriae; assay: Antibacterial activity against Shigella dysenteriae 6 NCTC 100/54 after 24 hrs by agar dilution method; format: functional; conditions: 6 NCTC 100/54, 24 h
[13] = test system: Escherichia coli; assay: Antibacterial activity against Escherichia coli K-12 Row at 25 ug/ml after 24 hrs by agar dilution method; format: functional, organism-based; procedure, shortened: as §3
[14] = test system: Escherichia coli; assay: Antibacterial activity against Escherichia coli K-12 Row after 24 hrs by agar dilution method; format: functional; procedure, shortened: as §3
[15] = test system: Escherichia coli; assay: Antibacterial activity against Escherichia coli ATCC 25938 at 5 ug/ml after 24 hrs by agar dilution method; format: functional, organism-based; procedure, shortened: as §3
[16] = test system: Escherichia coli; assay: Antibacterial activity against Escherichia coli ATCC 25938 at 10 ug/ml after 24 hrs by agar dilution method; format: functional, organism-based; procedure, shortened: as §3
[17] = test system: Escherichia coli; assay: Antibacterial activity against Escherichia coli ATCC 25938 after 24 hrs by agar dilution method; format: functional; conditions: ATCC 25938, 24 h; procedure, shortened: as §3
[18] = test system: Vibrio cholerae; assay: Antibacterial activity against Vibrio cholerae 569B at 5 ug/ml after 24 hrs by agar dilution method; format: functional, organism-based
[19] = test system: Vibrio cholerae; assay: Antibacterial activity against Vibrio cholerae 582 at 25 ug/ml after 24 hrs by agar dilution method; format: functional; conditions: Vibrio cholerae, 582, 24 h
[20] = test system: Proteus mirabilis; assay: Antibacterial activity against Proteus mirabilis 7 at 5 ug/ml after 24 hrs by agar dilution method; format: functional, organism-based; procedure, shortened: as §3
[21] = test system: Proteus mirabilis; assay: Antibacterial activity against Proteus mirabilis 7 at 10 ug/ml after 24 hrs by agar dilution method; format: functional, organism-based; procedure, shortened: as §3
[22] = test system: Proteus mirabilis; assay: Antibacterial activity against Proteus mirabilis 7 at 25 ug/ml after 24 hrs by agar dilution method; format: functional, organism-based; procedure, shortened: as §3
[23] = test system: Proteus mirabilis; assay: Antibacterial activity against Proteus mirabilis 7 at 50 ug/ml after 24 hrs by agar dilution method; format: functional; conditions: Proteus mirabilis, 7, 24 h; procedure, shortened: as §3
[24] = test system: Bacillus licheniformis; assay: Antibacterial activity against […] Bacillus licheniformis NCTC 10341 at 25 ug/ml after 24 hrs by agar dilution method; format: functional, organism-based; procedure, shortened: as §3
[25] = test system: Bacillus licheniformis; assay: Antibacterial activity against […] Bacillus licheniformis NCTC 10341 at 50 ug/ml after 24 hrs by agar dilution method; format: functional; conditions: NCTC 10341, 24 h; procedure, shortened: as §3
[26] = test system: Pseudomonas aeruginosa; assay: Antibacterial activity against Pseudomonas aeruginosa ATCC 27853 at 10 ug/ml after 24 hrs by agar dilution method; format: functional, organism-based; procedure, shortened: as §3
[27] = test system: Pseudomonas aeruginosa; assay: Antibacterial activity against Pseudomonas aeruginosa ATCC 27853 at 50 ug/ml after 24 hrs by agar dilution method; format: functional; conditions: ATCC 27853, 24 h; procedure, shortened: as §3
[28] = test system: Pseudomonas aeruginosa; assay: Antibacterial activity against Pseudomonas aeruginosa ATCC 27853 after 24 hrs by agar dilution method; format: functional; conditions: ATCC 27853, 24 h; procedure, shortened: as §3
[29] = test system: Shigella dysenteriae; assay: Antibacterial activity against Shigella dysenteriae 7 NCTC 519/66 at 50 ug/ml after 24 hrs by agar dilution method; format: functional; conditions: 7 NCTC 519/66, 24 h
[30] = test system: Leishmania donovani; assay: Antileishmanial activity against Leishmania donovani MHOM/IN/1983/AG83 promastigotes assessed as induction of vacuolization at 2 ug/ml after 2 hrs by transmission electron microscopy; format: functional, organism-based
Procedure, shortened: (§4)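 Log-phase promastigotes, grown at 22 °C in M199 with 10% FBS, were exposed for 2 h to the compound; controls received 0.1% DMSO alone. Cells were then sectioned, stained on copper grids with uranyl acetate and lead acetate for 10-15 min each, and examined by TEM for ultrastructural changes.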

[31] = test system: Leishmania donovani; assay: Antileishmanial activity against Leishmania donovani MHOM/IN/1983/AG83 promastigotes assessed as induction of membrane blebbing at 11.5 ug/ml after 2 hrs by transmission electron microscopy; format: functional, organism-based; procedure, shortened: as §4
[32] = Down regulation of IL6 release Leishmania donovani MHOM/IN/1983/AG83 infected bacterial liposaccharide-stimulated golden Syrian hamster peritoneal macrophages; format: functional, cell-based; conditions: Mesocricetus auratus; Macrophage
[33] = Down regulation of TNFalpha release Leishmania donovani MHOM/IN/1983/AG83 infected bacterial liposaccharide-stimulated golden Syrian hamster peritoneal macrophages; format: functional, cell-based; conditions: Mesocricetus auratus; Macrophage
[34] = test system: Macrophage; assay: Induction of nitric oxide production in Leishmania donovani MHOM/IN/1983/AG83 infected golden Syrian hamster peritoneal macrophages; format: functional, cell-based; conditions: Mesocricetus auratus
[35] = Toxicity against golden Syrian hamster peritoneal macrophages; format: cell-based, Mesocricetus auratus; conditions: macrophage

Clc1ccc(OCOc2ccc(Cl)c3cccnc23)c2ncccc12
inactive: Activity [9] | Activity [10] | Activity [13] | Activity [15] | Activity [16] | Activity [18] | Activity [20] | Activity [21] | Activity [22] | Activity [24] | Activity [26]
100%: inhibition at 25 µg/mL [7] | inhibition at 50 µg/mL [8] | inhibition at 50 µg/mL [11] | inhibition at 25 µg/mL [19] | inhibition at 50 µg/mL [23] | inhibition at 50 µg/mL [25] | inhibition at 50 µg/mL [27] | inhibition at 50 µg/mL [29]
900 mg: Activity [3]
Non-toxic: Activity [5] | Activity [6]
active: Activity [30] | Activity [31] | Activity [32] | Activity [33] | Activity [34]
78%: Activity [2]
75%: Activity [1]
1120 mg: Activity [4]
50 µg/mL: MIC [12] | MIC [14] | MIC [17]
25 µg/mL: MIC [28]
> 80 µg/mL: Activity [35]
